These results are taken from ChEMBL document CHEMBL3085642, “Synthesis and evaluation of novel 4-nitropyrrole-based 1,3,4-oxadiazole derivatives as antimicrobial and anti-tubercular agents” (Eur J Med Chem, 2013).

The test system of one assay is Klebsiella pneumoniae. Briefly: Antibacterial activity against Klebsiella pneumoniae by two fold broth dilution method. The format is functional. On the technique in general: In broth dilution the organism is exposed to a series of concentrations in liquid medium.
Assay [1] relates to Staphylococcus aureus. The assay is described as follows: Antibacterial activity against methicillin-susceptible Staphylococcus aureus ATCC 35556 by broth dilution method. The format is functional.
Another assay deals with Vero. Briefly: Cytotoxicity against african green monkey Vero cells after 72 hrs by MTT assay. The format is cell-based. The following applies: Chlorocebus sabaeus. The method in brief:
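Vero cells were exposed to compounds for 72 h. Viability was measured by cellular conversion of MTT into formazan (non-radioactive proliferation assay), and the cytotoxic concentration was reported as IC50.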
On the technique in general: Formazan colour is commonly taken as a measure of viable cells.

Assay [2] relates to Mycobacterium tuberculosis. The assay is described as follows: Antitubercular activity against Mycobacterium tuberculosis H37Rv after 7 days by resazurin microtitre assay. Type of assay: functional. Particulars: 168 h.
Assay [3] has as its system Staphylococcus aureus. The assay is described as follows: Antibacterial activity against Staphylococcus aureus ATCC 25923 by two fold broth dilution method. Type of assay: functional.
The subject of assay [4] is Staphylococcus aureus. The assay is described as follows: Antibacterial activity against methicillin-resistant Staphylococcus aureus ATCC 43866 by broth dilution method. The format is functional.
Assay [5] concerns Candida albicans. Briefly: Antifungal activity against Candida albicans after 48 hrs by two fold agar dilution method. Type of assay: functional. In short, it runs like this:
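Two-fold serial dilutions in DMSO were tested against C. albicans by agar dilution. Cultures were incubated for 48 h at 35 °C and growth was monitored. MIC was taken as the lowest concentration (highest dilution) that arrested fungal growth.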
For orientation: In agar dilution, organisms are placed on agar that contains the substance at set levels.

Another assay concerns Escherichia coli. The assay is described as follows: Antibacterial activity against Escherichia coli ATCC 25922 by two fold broth dilution method. The format is functional.
Another assay has as its system Bacillus spizizenii. Briefly: Antibacterial activity against Bacillus subtilis ATCC 6633 by two fold broth dilution method. The format is functional.
Assay [6] relates to Candida albicans. Briefly: Ratio of ampotericin-B MIC to compound MIC against Candida albicans. The format is functional.
For assay [7], the system named is Staphylococcus aureus. Briefly: Ratio of ciprofloxacin MIC to compound MIC against Staphylococcus aureus ATCC 25923. The format is functional.

≈ marks a conversion by molar mass, not a printed value.

For `O=[N+]([O-])c1c[nH]c(-c2nnc(Cc3ccccc3F)o2)c1`, the minimum inhibitory concentration (MIC) (commonly the lowest concentration found to suppress growth) amounted to 25 µg/mL (≈ 86.7 µM) against Klebsiella pneumoniae; 1.56 µg/mL (≈ 5.41 µM) with Staphylococcus aureus [1]; 0.46 µg/mL (≈ 1.6 µM) in assay [2]; 1.56 µg/mL (≈ 5.41 µM) against Staphylococcus aureus [3]; 3.12 µg/mL (≈ 10.8 µM) in the assay with Staphylococcus aureus [4]; 3.12 µg/mL (≈ 10.8 µM) in the assay on Candida albicans [5]. The minimum inhibitory concentration (MIC) against Escherichia coli and in the assay on Bacillus spizizenii was 1.56 µg/mL (≈ 5.41 µM) in each case. In addition, it took 620 µM to reach half-maximal inhibition in the assay with Vero (IC50).

For the compound `O=[N+]([O-])c1c[nH]c(-c2nnc(-c3cc4cc(Cl)ccc4[nH]3)o2)c1`, the MIC in the assay with Klebsiella pneumoniae is 25 µg/mL (≈ 75.8 µM); in the assay with Staphylococcus aureus [1], 1.56 µg/mL (≈ 4.73 µM); in assay [2], 3.4 µg/mL (≈ 10.3 µM); against Staphylococcus aureus [3], 1.56 µg/mL (≈ 4.73 µM); in the assay with Staphylococcus aureus [4] it was 3.12 µg/mL (≈ 9.48 µM); in the assay on Candida albicans [5] it was 3.12 µg/mL (≈ 9.48 µM). In addition, the minimal inhibitory concentration (MIC) in the assay with Escherichia coli is 1.56 µg/mL (≈ 4.73 µM); with Bacillus spizizenii, 3.12 µg/mL (≈ 9.48 µM). In the assay on Vero, the midpoint of inhibition, the IC50, lay at 329 µM.

Consider `COc1cc(/C=C/c2nnc(-c3cc([N+](=O)[O-])c[nH]3)o2)ccc1O`, for which the minimal inhibitory concentration (MIC) is 100 µg/mL (≈ 305 µM) in the assay with Klebsiella pneumoniae; 1.56 µg/mL (≈ 4.75 µM) against Staphylococcus aureus [1]; 23.7 µg/mL (≈ 72.2 µM) in assay [2]; 3.12 µg/mL (≈ 9.52 µM) in the assay on Staphylococcus aureus [3]; 3.12 µg/mL (≈ 9.52 µM) in the assay on Staphylococcus aureus [4]; 25 µg/mL (≈ 76.2 µM) against Candida albicans [5]. Further, the MIC against Escherichia coli and against Bacillus spizizenii was 3.12 µg/mL (≈ 9.52 µM) each time. For the same compound, the IC50 (as a rule, the concentration needed to halve the response being measured) in the assay with Vero was found to be 220 µM.

`Cc1ccc(-c2nnc(-c3cc([N+](=O)[O-])cn3C)o2)s1`: the MIC in the assay with Klebsiella pneumoniae was determined as 12.5 µg/mL (≈ 43.1 µM); with Staphylococcus aureus [1], 1.56 µg/mL (≈ 5.37 µM); in the assay with Staphylococcus aureus [3], 0.78 µg/mL (≈ 2.69 µM); against Staphylococcus aureus [4], 1.56 µg/mL (≈ 5.37 µM); in the assay on Candida albicans [5] it was 1.56 µg/mL (≈ 5.37 µM); with Escherichia coli, 6.25 µg/mL (≈ 21.5 µM). The compound also displayed an MIC with Bacillus spizizenii of 1.56 µg/mL (≈ 5.37 µM). The Ratio in the assay with Candida albicans [6] and in the assay on Staphylococcus aureus [7] was 2 in each case. In the assay on Vero, 98.3 µM corresponded to half-maximal inhibition (IC50).

On to `O=[N+]([O-])c1c[nH]c(-c2nnc(-c3ccccc3)o2)c1`, for which the minimum inhibitory concentration (MIC) against Klebsiella pneumoniae was 25 µg/mL (≈ 97.6 µM); against Staphylococcus aureus [1], 1.56 µg/mL (≈ 6.09 µM); in assay [2] it was 56.3 µg/mL (≈ 220 µM); in the assay with Staphylococcus aureus [3], 3.12 µg/mL (≈ 12.2 µM); against Staphylococcus aureus [4], 3.12 µg/mL (≈ 12.2 µM); in the assay with Candida albicans [5] it was 12.5 µg/mL (≈ 48.8 µM). The figures for the minimal inhibitory concentration (MIC) against Escherichia coli and in the assay on Bacillus spizizenii were 6.25 µg/mL (≈ 24.4 µM) and 3.12 µg/mL (≈ 12.2 µM), respectively. For the same compound, inhibition in the assay with Vero was half-maximal at 423 µM (IC50).

In the case of `COc1cccc(OC)c1-c1nnc(-c2cc([N+](=O)[O-])c[nH]2)o1`, the minimal inhibitory concentration (MIC) in the assay with Klebsiella pneumoniae turned out to be 25 µg/mL (≈ 79 µM); against Staphylococcus aureus [1], 1.56 µg/mL (≈ 4.93 µM); in assay [2], 5.4 µg/mL (≈ 17.1 µM); in the assay with Staphylococcus aureus [3], 1.56 µg/mL (≈ 4.93 µM); with Staphylococcus aureus [4], 3.12 µg/mL (≈ 9.88 µM); against Candida albicans [5], 3.12 µg/mL (≈ 9.88 µM). Further, the minimal inhibitory concentration (MIC) against Escherichia coli and in the assay with Bacillus spizizenii was 3.12 µg/mL (≈ 9.88 µM) throughout. For the same compound, the 50% inhibitory concentration (IC50) in the assay on Vero came out at 170 µM.

For the compound `O=[N+]([O-])c1c[nH]c(-c2nnc(C3(c4ccccc4)CC3)o2)c1`, the MIC turned out to be 25 µg/mL (≈ 84.4 µM) in the assay with Klebsiella pneumoniae; 1.56 µg/mL (≈ 5.27 µM) against Staphylococcus aureus [1]; 56.8 µg/mL (≈ 192 µM) in assay [2]; 0.78 µg/mL (≈ 2.63 µM) with Staphylococcus aureus [3]; 3.12 µg/mL (≈ 10.5 µM) in the assay on Staphylococcus aureus [4]; 25 µg/mL (≈ 84.4 µM) in the assay with Candida albicans [5]. Besides, the MIC in the assay with Escherichia coli came to 1.56 µg/mL (≈ 5.27 µM); against Bacillus spizizenii, 3.12 µg/mL (≈ 10.5 µM). Moreover, inhibition with Vero was half-maximal at 380 µM (IC50). Further, the Ratio in the assay on Staphylococcus aureus [7] was 2.

Regarding `O=[N+]([O-])c1c[nH]c(-c2nnc(-c3ccco3)o2)c1`, the MIC with Klebsiella pneumoniae amounted to 25 µg/mL (≈ 102 µM); against Staphylococcus aureus [1], 1.56 µg/mL (≈ 6.34 µM); in [2], 42.8 µg/mL (≈ 174 µM); against Staphylococcus aureus [3], 0.78 µg/mL (≈ 3.17 µM); in the assay on Staphylococcus aureus [4], 3.12 µg/mL (≈ 12.7 µM); with Candida albicans [5], 3.12 µg/mL (≈ 12.7 µM). The MIC against Escherichia coli amounted to 3.12 µg/mL (≈ 12.7 µM); in the assay with Bacillus spizizenii, 1.56 µg/mL (≈ 6.34 µM). In the assay on Vero, this compound displayed an IC50 of 370 µM. Also, the Ratio with Staphylococcus aureus [7] is on record as 2.

With `NNC(=O)c1ccncc1` [ISONIAZID], in assay [2], 0.4 µg/mL (≈ 2.92 µM) was the least that counted as inhibitory (MIC).

With `O=[N+]([O-])c1c[nH]c(-c2nnc(Cc3ccc(F)c4ccccc34)o2)c1`, the minimal inhibitory concentration (MIC) in the assay with Klebsiella pneumoniae was found to be 25 µg/mL (≈ 73.9 µM); against Staphylococcus aureus [1] it was 1.56 µg/mL (≈ 4.61 µM); in [2] it was 64.8 µg/mL (≈ 192 µM); against Staphylococcus aureus [3], 1.56 µg/mL (≈ 4.61 µM); with Staphylococcus aureus [4], 3.12 µg/mL (≈ 9.24 µM); with Candida albicans [5] it was 3.12 µg/mL (≈ 9.24 µM). For the same compound, the minimum inhibitory concentration (MIC) against Escherichia coli and with Bacillus spizizenii was 3.12 µg/mL (≈ 9.24 µM) in each case. In addition, 229 µM corresponded to half-maximal inhibition in the assay with Vero (IC50).

Consider `C[C@@H]1[C@H](O)[C@@H](C)/C=C/C=C/C=C/C=C/C=C/C=C/C=C/[C@H](O[C@@H]2O[C@H](C)[C@@H](O)[C@H](N)[C@@H]2O)C[C@@H]2O[C@](O)(C[C@@H](O)C[C@@H](O)[C@H](O)CC[C@@H](O)C[C@@H](O)CC(=O)O[C@H]1C)C[C@H](O)[C@H]2C(=O)O` [AMPHOTERICIN B], for which, in the assay with Candida albicans [5], the MIC was found to be 3.12 µg/mL (≈ 3.38 µM).

As for `N#Cc1ccc(-c2nnc(-c3cc([N+](=O)[O-])c[nH]3)o2)cc1`, the MIC was determined as 25 µg/mL (≈ 88.9 µM) against Klebsiella pneumoniae; 1.56 µg/mL (≈ 5.55 µM) against Staphylococcus aureus [1]; 26.8 µg/mL (≈ 95.3 µM) in [2]; 1.56 µg/mL (≈ 5.55 µM) against Staphylococcus aureus [3]; 3.12 µg/mL (≈ 11.1 µM) with Staphylococcus aureus [4]; 3.12 µg/mL (≈ 11.1 µM) against Candida albicans [5]. Moreover, the MIC with Escherichia coli and against Bacillus spizizenii was 3.12 µg/mL (≈ 11.1 µM) each time. The same compound displayed a half-inhibitory concentration (IC50) in the assay on Vero of 199 µM.
